Legend:
[1] = system: Rattus norvegicus; experiment: Maximum fall in systolic blood pressure, intervals from 1 to 6 hours at a dose of 100 mg/kg administered per orally; assay type: functional, Artery; conditions: route oral
Procedure, shortened: (§1)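 DOCA/NaCl-treated hypertensive rats, kept at least 2 months after surgery (body weight 300–450 g), selected at systolic pressure of 160 mmHg or more. Compound given orally by dosing needle into the esophagus as a solution or suspension in 1% w/v methylcellulose. Systolic pressure measured by tail-cuff in restrained rats at 33.5 °C, before dosing and at intervals from 1 to 6 h; each reading was the mean of at least six recordings.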

[2] = system: Rattus norvegicus; experiment: Maximum fall in systolic blood pressure, intervals from 1 to 6 hours at a dose of 10 mg/kg administered per orally; assay type: functional, Artery; conditions: route oral; procedure, shortened: as §1
[3] = system: Rattus norvegicus; experiment: Maximum fall in systolic blood pressure at interval from 1 to 6 hours at a dose of 1 mg/kg when administered perorally in rats; assay type: functional, Artery; conditions: route oral; procedure, shortened: as §1
[4] = system: Rattus norvegicus; experiment: Maximum fall in systolic blood pressure at interval from 1 to 6 hours at a dose of 3 mg/kg when administered perorally in rats; assay type: functional, Artery; conditions: route oral; procedure, shortened: as §1
[5] = system: Rattus norvegicus; experiment: Maximum fall in systolic blood pressure at interval from 1 to 6 hours at a dose of 30 mg/kg when administered perorally in rats; assay type: functional, Artery; conditions: route oral; procedure, shortened: as §1
[6] = system: Rattus norvegicus; experiment: Maximum fall in systolic blood pressure at interval from 1 to 6 hours at a dose of 0.3 mg/kg when administered perorally in rats; assay type: functional, Artery; conditions: route oral; procedure, shortened: as §1
[7] = system: Rattus norvegicus; experiment: Maximum fall in systolic blood pressure at interval from 1 to 6 hours at a dose of 300 mg/kg when administered perorally in rats; assay type: functional, Artery; conditions: route oral; procedure, shortened: as §1
[8] = organism: Rattus norvegicus; experiment: Compound was tested at 9.7e-6M for inhibition of spontaneous activity in rat isolated portal vein

Row | Structure (SMILES) | Max fall in blood pressure [1] [mmHg] | Max fall in blood pressure [2] [mmHg] | Max fall in blood pressure [5] [mmHg] | other results
1 | CC1(C)Oc2ccc(C(N)=O)cc2[C@@H](N2CCCC2)[C@@H]1O.CS(=O)(=O)O | 21 | – | – | –
2 | CC(=O)Nc1ccc2c(c1)[C@@H](N1CCCCC1)[C@H](O)C(C)(C)O2.CS(=O)(=O)O | 14 | 6 | – | –
3 | CC1(C)Oc2ccc([N+](=O)[O-])cc2[C@@H](N2C3CCCC2CCC3)[C@@H]1O.CS(=O)(=O)O | – | 20 | – | –
4 | CC1(C)Oc2ccc([N+](=O)[O-])cc2[C@@H](N2CCCC2)[C@@H]1O.CS(=O)(=O)O | – | 98 | – | Max fall in blood pressure [3]: 52 mmHg; Max fall in blood pressure [4]: 79 mmHg
5 | C/C(=N\O)c1ccc2c(c1)[C@@H](N1CCCCC1)[C@H](O)C(C)(C)O2.CS(=O)(=O)O | 74 | 17 | 80 | –
6 | CC1(C)Oc2ccc([N+](=O)[O-])cc2[C@@H](NC2CC2)[C@@H]1O.CS(=O)(=O)O | 95 | 31 | – | –
7 | COC(=O)c1ccc2c(c1)[C@@H](N1CCCC1)[C@H](O)C(C)(C)O2.CS(=O)(=O)O | – | 58 | 65 | Max fall in blood pressure [4]: 14 mmHg
8 | CC(C)(C)N[C@@H]1c2cc([N+](=O)[O-])ccc2OC(C)(C)[C@H]1O.CS(=O)(=O)O | 7 | – | – | –
9 | CS(=O)(=O)O.Cc1c([N+](=O)[O-])ccc2c1OC(C)(C)[C@@H](O)[C@@H]2N1CCCCC1 | 39 | – | – | –
10 | CC1(C)Oc2ccc([N+](=O)[O-])cc2[C@@H](N2CCCCC2)[C@@H]1O.CS(=O)(=O)O | – | 105 | – | Max fall in blood pressure [3]: 28 mmHg; Max fall in blood pressure [4]: 73 mmHg
11 | CC1(C)Oc2ccc(C(=O)O)cc2[C@@H](N2CCCC2)[C@@H]1O | – | 2 | – | –
12 | CC1(C)Oc2cc([N+](=O)[O-])ccc2[C@@H](N2CCCC2)[C@@H]1O.CS(=O)(=O)O | – | 99 | – | Max fall in blood pressure [3]: 44 mmHg; Max fall in blood pressure [4]: 90 mmHg
13 | CC1(C)Oc2c(ccc3ccccc23)[C@@H](N2CCCC2)[C@@H]1O | 4 | – | – | –
14 | CC1(C)Oc2ccc(C(N)=O)cc2[C@@H](N2CCCCC2)[C@@H]1O.CS(=O)(=O)O | 30 | 9 | – | –
15 | CN[C@@H]1c2cc([N+](=O)[O-])ccc2OC(C)(C)[C@H]1O.Cl | 43 | – | 21 | –
16 | COc1ccc2c(c1)[C@@H](N1CCCC1)[C@H](O)C(C)(C)O2.Cl | 17 | – | 29 | –
17 | CC1(C)Oc2ccc(Cl)cc2[C@@H](N2CCCCC2)[C@@H]1O.Cl | 69 | – | 7 | –
18 | CC1(C)Oc2cccc(C#N)c2[C@@H](N2CCCCC2)[C@@H]1O.Cl | 33 | 13 | – | –
19 | CC1(C)Oc2ccc(C#N)cc2[C@@H](N2CCCCC2)[C@@H]1O.Cl | – | 107 | – | Max fall in blood pressure [6]: 29 mmHg; Max fall in blood pressure [3]: 35 mmHg; Max fall in blood pressure [4]: 88 mmHg
20 | CC1(C)Oc2ccc([N+](=O)[O-])cc2[C@@H](N2CCCCCC2)[C@@H]1O.Cl | 96 | 17 | – | –
21 | CC1(C)Oc2cc([N+](=O)[O-])ccc2[C@@H](N2CCCCC2)[C@@H]1O.Cl | 79 | 48 | – | Max fall in blood pressure [4]: 18 mmHg
22 | CCN(CC)[C@@H]1c2cc([N+](=O)[O-])ccc2OC(C)(C)[C@H]1O.Cl | 54 | – | 34 | –
23 | Cc1ccc2c(c1)[C@@H](N1CCCCC1)[C@H](O)C(C)(C)O2.Cl | 43 | 34 | 44 | –
24 | CC1(C)Oc2ccc([N+](=O)[O-])cc2[C@@H](NCCCO)[C@@H]1O.Cl | 28 | – | – | –
25 | CC1(C)Oc2cc(C#N)ccc2[C@@H](N2CCCCC2)[C@@H]1O.Cl | 33 | – | 7 | –

Row | Structure (SMILES) | Max fall in blood pressure [1] [mmHg] | Max fall in blood pressure [2] [mmHg] | Max fall in blood pressure [5] [mmHg] | other results
26 | CC1(C)Oc2ccc(F)cc2[C@@H](N2CCCCC2)[C@@H]1O.Cl | 26 | 16 | – | –
27 | CC(=O)c1ccc2c(c1)[C@@H](N1CCCCC1)[C@H](O)C(C)(C)O2.Cl | 127 | 51 | 65 | Max fall in blood pressure [4]: 12 mmHg
28 | CC1CCN([C@@H]2c3cc([N+](=O)[O-])ccc3OC(C)(C)[C@H]2O)CC1.Cl | – | 28 | – | –
29 | CC1(C)Oc2c(C#N)cccc2[C@@H](N2CCCCC2)[C@@H]1O.Cl | 33 | 5 | – | –
30 | CC(C)N[C@@H]1c2cc([N+](=O)[O-])ccc2OC(C)(C)[C@H]1O.Cl | 36 | – | – | Max fall in blood pressure [7]: 69 mmHg
31 | CC1(C)Oc2ccc([N+](=O)[O-])cc2[C@@H](NCCO)[C@@H]1O.Cl | 27 | – | – | –
32 | CC1(C)Oc2ccc(C#N)cc2[C@@H](N2CCCC2)[C@@H]1O.Cl | – | – | – | Max fall in blood pressure [6]: 15 mmHg; Max fall in blood pressure [3]: 43 mmHg; Inhibition [8]: 32%; Max fall in blood pressure [4]: 117 mmHg
33 | CC1(C)Oc2ccccc2[C@@H](N2CCCC2)[C@@H]1O.Cl | 46 | – | 10 | –
34 | CC1(C)Oc2ccc([N+](=O)[O-])cc2[C@@H](N2CCN(c3ccccc3)CC2)[C@@H]1O.Cl | – | 10 | – | –
35 | CC1(C)Oc2ccc([N+](=O)[O-])cc2[C@@H](NCC2CC2)[C@@H]1O.Cl | 13 | – | – | –
36 | CC1CCC(C)N1[C@@H]1c2cc([N+](=O)[O-])ccc2OC(C)(C)[C@H]1O.Cl (stereo not given in full) | – | – | 26 | –
37 | CC(O)c1ccc2c(c1)[C@@H](N1CCCCC1)[C@H](O)C(C)(C)O2.Cl (stereo not given in full) | – | 20 | 115 | –
38 | CC1(C)Oc2ccc3ccccc3c2[C@@H](N2CCCCC2)[C@@H]1O.Cl | 4 | – | – | –
39 | CN(C)[C@@H]1c2cc([N+](=O)[O-])ccc2OC(C)(C)[C@H]1O.Cl | 29 | – | – | –
40 | CC1(C)Oc2ccc([N+](=O)[O-])cc2[C@@H](N)[C@@H]1O.Cl | 45 | – | 23 | –
41 | Cc1ccc2c(c1)[C@@H](N1CCCC1)[C@H](O)C(C)(C)O2.Cl | 9 | – | – | –
42 | CC(=O)c1ccc2c(c1)[C@@H](N1CCCC1)[C@H](O)C(C)(C)O2.Cl | 78 | 53 | 66 | Max fall in blood pressure [4]: 39 mmHg
43 | CC1(C)Oc2cccc([N+](=O)[O-])c2[C@@H](N2CCCCC2)[C@@H]1O.Cl | 12 | – | – | –
44 | CC1(C)Oc2ccc([N+](=O)[O-])cc2[C@@H](N2CCOCC2)[C@@H]1O.Cl | 70 | 23 | 55 | –
45 | CC1(C)Oc2ccc(N)cc2[C@@H](N2CCCC2)[C@@H]1O.Cl.Cl | 6 | – | – | –
46 | CC1(C)Oc2ccc([N+](=O)[O-])cc2[C@@H](NCCN2CCCC2)[C@@H]1O.Cl.Cl | 23 | – | – | –
47 | CC1(C)Oc2ccc([N+](=O)[O-])cc2[C@@H](N2CCCCCCC2)[C@@H]1O.Cl | – | 53 | 82 | Max fall in blood pressure [4]: 34 mmHg
48 | NNc1nncc2ccccc12 [HYDRALAZINE] | – | 113 | – | Max fall in blood pressure [3]: 32 mmHg; Inhibition [8]: 40%; Max fall in blood pressure [4]: 65 mmHg
49 | COC(=O)C1=C(C)NC(C)=C(C(=O)OC)C1c1ccccc1[N+](=O)[O-] [NIFEDIPINE] | – | – | – | Max fall in blood pressure [6]: 20 mmHg; Max fall in blood pressure [3]: 33 mmHg; Max fall in blood pressure [4]: 51 mmHg

Source: ChEMBL document CHEMBL1122483, “Synthesis and antihypertensive activity of substituted trans-4-amino-3,4-dihydro-2,2-dimethyl-2H-1-benzopyran-3-ols” (1983)
